From PubChem BioAssay
MC4R antag cAMP – human MC4R antagonism in cAMP assay; P32245; MC4R-expressing cells, MTII-stimulated cAMP, LANCE TR-FRET; inhibition, % at 6.5 µM; 360,000 compounds, 0.48% hits; AID 540295;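 active means inhibition above its plate's cutoff, the mean of tested wells on that plate plus 3 SD, cut at about 29% in these data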;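 further: 0% = Melanotan II alone and 100% = Melanotan II plus saturating MCL0020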
Target sequence (P32245 whole entry, looked up): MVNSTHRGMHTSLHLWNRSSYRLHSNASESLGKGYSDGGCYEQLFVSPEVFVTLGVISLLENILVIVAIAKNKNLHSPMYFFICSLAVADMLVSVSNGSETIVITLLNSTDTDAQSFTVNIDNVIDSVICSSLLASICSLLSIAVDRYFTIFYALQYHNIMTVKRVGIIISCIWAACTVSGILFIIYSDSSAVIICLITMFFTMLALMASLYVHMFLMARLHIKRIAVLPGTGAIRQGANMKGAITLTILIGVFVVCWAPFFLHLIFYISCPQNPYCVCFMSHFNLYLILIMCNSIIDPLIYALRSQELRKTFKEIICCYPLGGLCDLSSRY
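System – human MC4R-expressing U2OS cells · Also added – Melanotan II · Dosing – one concentration, 6.5 µM nominal · Timing – 30-min compound, 1-h challenge, 1-h detection, room temperature · Measured by – Eu-cAMP/anti-cAMP TR-FRET, emission 671 nm · Replicates – singlicate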
MC4R ag barr – human MC4R agonism via beta-arrestin; U2OS MC4R beta-arrestin complementation, luminescence; percent of melanotan II response, DMSO zero; P32245; activation, % at 8.9 µM; 360,000 compounds, 0.98% hits;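 active means activation above a per-plate cutoff, the mean activation of sample wells on that plate plus 3 SD, cut at about 8% in these data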
MsrA inhibitor – inhibits bovine methionine sulfoxide reductase A; purified bovine MsrA, absorbance read-out; inhibition, % at 15.5 µM; 360,000 compounds, 0.75% hits; in the data active means inhibition above about 4.5%;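 further: 0% = vehicle wells with enzyme and 100% = reference inhibitor wells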
bovine MsrA act – bovine methionine sulfoxide reductase A activation; AID 602163; 360,000 compounds, 0.3% hits; activation, % at 10.6 µM; purified bovine MsrA, absorbance read-out; in the data active means activation above about 7.5%;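 further: 0% = vehicle and 100% = reference activator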
MC4R barr ag – human MC4R beta-arrestin agonism confirmation. 2,400 compounds, 31% hits. U2OS MC4R beta-arrestin recruitment, luminescence; scaled DMSO 0%, Melanotan II 100%. AID 602192. activation, % at 8.9 µM. shares compounds with MC4R ag barr;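 active means mean activation across replicates above the hit cutoff set in the earlier primary screen, cut at about 8% in these data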
MOR DOR agonist – OPRM1-OPRD1 heterodimer agonism counter-screen; shares compounds with MC4R ag barr; U2OS PathHunter beta-arrestin, beta-gal luminescence; percent of deltorphin B response, DMSO zero; activation, % at 9.2 µM; 2,400 compounds, 5.8% hits; AID 602194;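 active means mean activation across replicates exceeds the hit threshold derived in the earlier primary screen, cut at about 18% in these data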;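 further: 100% = deltorphin B at 0.9 µM final and 0% = DMSO alone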
* = called active by the depositor; x = no result shown. An excerpt weighted towards active compounds, which were near 2.3% of everything screened.

SMILES	MC4R antag cAMP	MC4R ag barr	MsrA inhibitor	bovine MsrA act	MC4R barr ag	MOR DOR agonist
NC(=S)N/N=C/c1ccccc1OCCSc1ccc(Cl)cc1	-13	11*	1	-5	1	6
COC(=O)c1ccc(CN2CCN(Cc3ccccc3)C(CCO)C2)cc1 (stereo not drawn)	23	0	-1	-1	x	x
CCSc1cnnc2ccccc12	-2	-1	2	-6	x	x
O=S(=O)(CC(CN1CCOCC1)N1CCOCC1)c1ccccc1 (stereo not drawn)	3	9.6*	0	-2	2	2
CC(=O)c1cccc(NC(=O)c2noc3c2CCc2ccccc2-3)c1	10	16*	0	-3	9.7*	3
CCOc1ccc(C2CC(c3ccc(CC)cc3)Nc3nc(N)nn32)cc1 (stereo not drawn)	10	10*	1	2	8	3
C#CCN1C=CC(=O)[C@@H](OC(=O)Nc2ccccc2Br)[C@H]1c1ccccc1Br	-1	1	1	-4	x	x
Cc1nn(-c2cc(C)c3ccccc3n2)c2c1C1C(C2)C1(C)C (stereo not drawn)	0	0	0	-1	x	x
CSc1ccccc1NC(=O)c1cc(-c2cccs2)on1	-2	9.8*	1	-3	7	5
O=C(Nc1ccc(-c2ccccc2)cc1)c1ccc2c(c1)S(=O)(=O)c1ccccc1C2=O	9	0	0	-2	x	x
COc1ccc(-c2nc(C(N)=O)c3[nH]c(=O)n(-c4cccc(Cl)c4)c3n2)cc1OC	-3	13*	1	7	11*	12
NC(=O)c1ccc(NC(=O)COC(=O)c2ccccc2Nc2ccccc2)cc1	2	-3	0	-2	x	x
CC(=O)c1cccc(NC(=O)CCc2nnc3ccc(N4CCN(C)CC4)nn23)c1	-5	-4	2	-4	x	x
Cc1ccc(C(OCC(O)CNCc2ccc(F)cc2)c2ccccc2)cc1 (stereo not drawn)	7	14*	0	-8	24*	14
NCCc1nnc(SCc2c(F)cccc2Cl)o1	-1	-4	0	-2	x	x
COC(=O)c1[nH]c2ccc(C)cc2c1NC(=O)CN1CCc2cc(OC)c(OC)cc2C1	2	-1	0	0	x	x
CCCNC(=O)C1(C)CCCN(C(=O)c2cc(F)ccc2C)C1 (stereo not drawn)	3	0	0	-2	x	x
COc1cccc(C2(c3cccc(OC)c3)CC2C(=O)Nc2cccc3ccccc23)c1 (stereo not drawn)	10	9.6*	-1	-2	1	4
Cc1ccc(-c2csc3ncnc(SCC(N)=O)c23)cc1	-1	-3	-1	-3	x	x
COc1cccc(-c2cnc3c(NC(C)=O)cc(-c4ccccc4OC)cn23)c1	19	22*	1	1	15*	2
Cc1ccc(OCC(=O)N(Cc2ccc(N(C)C)cc2)C2CCS(=O)(=O)C2)cc1 (stereo not drawn)	12	-2	0	-3	x	x
COC(=O)c1ccc(CSc2nnc(NC(=O)c3cc4c(s3)CCCC4)s2)cc1	7	18*	0	0	0	2
Cc1ccc(COc2ccc(/C=N/NC(=O)c3nnn(-c4nonc4N)c3COc3ccc(F)cc3)cc2)cc1	3	-2	0	-4	x	x
Cc1cccc(-n2nnnc2SCC(=O)c2cc(C)n(Cc3ccco3)c2C)c1	6	27*	0	-1	16*	4
Oc1ccccc1-c1nc(NCc2ccco2)c2ccccc2n1	-5	13*	1	-15	6	3
SMILES	MC4R antag cAMP	MC4R ag barr	MsrA inhibitor	bovine MsrA act	MC4R barr ag	MOR DOR agonist
O=C1CCC/C1=C/Nc1cccc(F)c1	-3	0	1	-6	x	x
COc1ccccc1NC(=O)Nc1cccc(NC(C)=O)c1	8	1	1	-3	x	x
CC(C)(C)C1CCC(C(=O)Nc2ccccc2)CC1 (stereo not drawn)	-5	10*	-1	-14	2	6
CCOc1ccc(NC(=O)c2cccs2)c([N+](=O)[O-])c1	-3	18*	1	-3	2	9
CCOc1ccc2nc3cc(NCc4ccc(OC)cc4)ccc3c(N)c2c1	19	13*	x	-1	15*	15
CCCCCc1ccc(OCCC[n+]2ccccc2)c(CCCCC)c1	18	15*	-2	1	4	8
CCOc1ccc(-c2nc3scc(-c4cccs4)c3c(=O)[nH]2)cc1	-2	28*	-1	-1	12*	2
Cc1cc(N/N=C/c2ccccc2O)nc(-c2ccccc2O)n1	0	-1	0	-2	x	x
COc1ccccc1-c1c(C)c(C)nc(N)c1C#N	1	-2	2	-2	x	x
COc1cccc(-c2cnc3c(NC(C)=O)cc(-c4cc(OC)c(OC)c(OC)c4)cn23)c1	12	29*	0	0	21*	1
COc1ccc(NC(=O)COC(=O)c2ccc3c(c2)OCO3)c(OC)c1	14	14*	0	-7	-2	4
CCOC(=O)C1=C(N)c2ccccc2CC1C(C)C (stereo not drawn)	2	11*	-1	-10	3	8
O=C(CCCn1c(SCC(=O)c2ccc(Cl)cc2)nc2ccccc2c1=O)NCc1ccco1	10	19*	0	-7	1	29*
CCOc1ccc(C2CC(=O)c3c([nH]c(C(=O)OC)c3C)C2)cc1OC (stereo not drawn)	-2	0	-1	-4	x	x
COc1cccc(Nc2nc(C(N)Cc3ccc(C(F)(F)F)cc3)cs2)n1 (stereo not drawn)	-6	12*	-3	-6	5	11
O=c1[nH]c(CN(CCc2ccccc2)S(=O)(=O)c2ccc(Cl)cc2)nc2ccccc12	2	23*	0	-8	5	8
Oc1ccc(C[C@@H]2CNC(=S)N2CCCCC2CCCCC2)cc1	1	14*	-1	-3	11*	3
Cc1ccc(S(=O)(=O)Nc2ccc(Nc3ccccc3)cc2)cc1	9	9.7*	2	-3	1	9
CC(C(=O)Nc1ccccn1)N1C(=O)c2ccccc2S1(=O)=O (stereo not drawn)	18	0	0	1	x	x
CCOc1cc(NC(=S)NCC(C)C)c(OCC)cc1NC(=O)c1cccs1	10	15*	1	0	1	5
CCOc1ccc(-n2nnnc2SCC(=O)c2ccccc2)cc1	10	16*	1	0	-3	2
COc1ccc2nc(C)cc(SCC(=O)NNC(=O)COc3ccc(C)cc3)c2c1	7	10*	1	-2	-2	2
O=C(Nc1ccc(SC(F)F)cc1)C12CCC(CC1)C2	-2	-1	-1	-5	x	x
COc1cc2c(cc1NC(=O)c1ccc(C)c([N+](=O)[O-])c1)oc1ccccc12	3	1	0	-8	x	x
